Assay results taken from ChEMBL document CHEMBL3400013, “Synthesis and biological activity evaluation of hydrazone derivatives based on a Tröger's base skeleton” (Bioorg Med Chem, 2015).
pIC50: −log10 of the molar value. The source made the active and inactive calls. The calls are words filed in the database; no cut-off is given here.

Experiments:
Nucleic Acid [1] = assay: Binding affinity to DNA (unknown origin) assessed as DNA intercalation by UV-visible spectrophotometry in presence of Fe3+; format: nucleic-acid assay
Nucleic Acid [2] = assay: Binding affinity to DNA (unknown origin) assessed as DNA intercalation by UV-visible spectrophotometry in presence of Ni2+; format: nucleic-acid assay
Nucleic Acid [3] = assay: Binding affinity to DNA (unknown origin) assessed as DNA intercalation by UV-visible spectrophotometry in presence of Zn2+; format: nucleic-acid assay
BJ [4] = assay: Selectivity index, ratio of IC50 for human BJ cells to IC50 for human CEM-DNR cells; format: functional
BJ [5] = assay: Selectivity index, ratio of IC50 for human BJ cells to IC50 for human K562 cells; format: functional
A549 [6] = assay: Selectivity index, ratio of IC50 for human BJ cells to IC50 for human A549 cells; format: functional
A549 [7] = assay: Selectivity index, ratio of IC50 for human MRC5 cells to IC50 for human A549 cells; format: functional
HCT-116 = assay: Selectivity index, ratio of IC50 for human MRC5 cells to IC50 for human HCT116 cells; format: functional
BJ [8] = assay: Selectivity index, ratio of IC50 for human BJ cells to IC50 for human p53-/- HCT116 cells; format: functional
CCRF-CEM [9] = assay: Cytostatic activity against human CCRF-CEM cells after 72 hrs by MTT assay; format: functional, cell-based
Method in brief: (§1)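 Cells were seeded at 25,000–30,000 per well and pre-incubated for 24 h at 37°C in 5% CO2. Four-fold compound dilutions were added in duplicate and incubated for 72 h. MTT was added for 1–4 h, and formazan was dissolved in 10% aq SDS (pH 5.5) overnight at 37°C. OD was read at 540 nm. IC50 came from dose-response curves, mean ± SD of eight independent experiments.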

[10] = Cytostatic activity against human CEM-DNR cells after 72 hrs by MTT assay; format: functional, cell-based; method in brief: as §1
[11] = Cytostatic activity against human K562-TAX cells after 72 hrs by MTT assay; format: functional, cell-based; method in brief: as §1
A549 [12] = assay: Cytostatic activity against human A549 cells after 72 hrs by MTT assay; format: functional, cell-based; settings: A549, 72 h; method in brief: as §1
[13] = Cytostatic activity against human HCT116 cells after 72 hrs by MTT assay; format: functional, cell-based; settings: HCT-116, 72 h; method in brief: as §1
BJ [14] = assay: Cytostatic activity against human BJ cells after 72 hrs by MTT assay; format: ADME, cell-based; method in brief: as §1
CCRF-CEM [15] = assay: Induction of apoptosis in human CCRF-CEM cells assessed as apoptotic cells at IC50 after 24 hrs by propidium iodide staining-based flow cytometry; format: functional
Method in brief: (§2)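 Cells were then fixed in 70% ethanol, washed in hypotonic citrate buffer, treated with RNase (50 µg/mL) and stained with propidium iodide. Flow cytometry used a 488 nm laser. Apoptosis was scored as the percentage of particles with propidium content below G0/G1.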

CCRF-CEM [16] = assay: Induction of apoptosis in human CCRF-CEM cells assessed as apoptotic cells at 5 times IC50 after 24 hrs by propidium iodide staining-based flow cytometry; format: functional; method in brief: as §2
CCRF-CEM [17] = assay: Cell cycle arrest in human CCRF-CEM cells assessed as accumulation at G0/G1 phase at 5 times IC50 after 24 hrs by propidium iodide staining-based flow cytometry; format: functional; method in brief: as §2
CCRF-CEM [18] = assay: Cell cycle arrest in human CCRF-CEM cells assessed as accumulation at S phase at IC50 after 24 hrs by propidium iodide staining-based flow cytometry; format: functional; method in brief: as §2
CCRF-CEM [19] = assay: Cell cycle arrest in human CCRF-CEM cells assessed as accumulation at S phase at 5 times IC50 after 24 hrs by propidium iodide staining-based flow cytometry; format: functional; method in brief: as §2
CCRF-CEM [20] = assay: Cell cycle arrest in human CCRF-CEM cells assessed as accumulation at G2/M phase at IC50 after 24 hrs by propidium iodide staining-based flow cytometry; format: functional; method in brief: as §2
CCRF-CEM [21] = assay: Cell cycle arrest in human CCRF-CEM cells assessed as accumulation at G2/M phase at 5 times IC50 after 24 hrs by propidium iodide staining-based flow cytometry; format: functional; method in brief: as §2
CCRF-CEM [22] = assay: Induction of apoptosis in human CCRF-CEM cells assessed as mitotic cells at IC50 after 24 hrs by pH3Ser10+ labeling-based flow cytometry; format: functional
CCRF-CEM [23] = assay: Induction of apoptosis in human CCRF-CEM cells assessed as mitotic cells at 5 times IC50 after 24 hrs by pH3Ser10+ labeling-based flow cytometry; format: functional
CCRF-CEM [24] = assay: Induction of apoptosis in human CCRF-CEM cells assessed as inhibition of DNA synthesis at IC50 after 24 hrs by propidium iodide/BrdU staining by flow cytometry; format: functional; design: scale not given: the % may be the effect or the level left
CCRF-CEM [25] = assay: Induction of apoptosis in human CCRF-CEM cells assessed as inhibition of DNA synthesis at 5 times IC50 after 24 hrs by propidium iodide/BrdU staining by flow cytometry; format: functional; design: scale not given: the % may be the effect or the level left
Enterococcus faecalis = assay: Antimicrobial activity against Enterococcus faecalis CCM 4224 up to 200 uM after 24 to 48 hrs by broth microdilution method; format: functional, organism-based
Staphylococcus aureus = assay: Antimicrobial activity against Staphylococcus aureus CCM 3953 up to 200 uM after 24 to 48 hrs by broth microdilution method; format: functional, organism-based
Pseudomonas aeruginosa [26] = assay: Antimicrobial activity against Pseudomonas aeruginosa CCM 395 up to 200 uM after 24 to 48 hrs by broth microdilution method; format: functional, organism-based
[27] = tested on: Staphylococcus haemolyticus; assay: Antimicrobial activity against methicillin-resistant Staphylococcus haemolyticus A1/16568 up to 200 uM after 24 to 48 hrs by broth microdilution method; format: functional, organism-based
Pseudomonas aeruginosa [28] = assay: Antimicrobial activity against multidrug-resistant Pseudomonas aeruginosa A/16575 up to 200 uM after 24 to 48 hrs by broth microdilution method; format: functional, organism-based
Pichia kudriavzevii = assay: Antifungal activity against Candida crusei up to 200 uM after 24 to 48 hrs by broth microdilution method; format: functional, organism-based
Candida tropicalis = assay: Antifungal activity against Candida tropicalis up to 200 uM after 24 to 48 hrs by broth microdilution method; format: functional, organism-based
Candida parapsilosis = assay: Antifungal activity against Candida parapsilosis up to 200 uM after 24 to 48 hrs by broth microdilution method; format: functional, organism-based
[29] = Metal chelating activity of the compound assessed as formation of Co2+ complex by UV-vis spectrometry; format: physicochemical
[30] = Metal chelating activity of the compound assessed as formation of Cu2+ complex by UV-vis spectrometry; format: physicochemical
[31] = Metal chelating activity of the compound assessed as formation of Fe3+ complex by UV-vis spectrometry; format: physicochemical
[32] = Metal chelating activity of the compound assessed as formation of Ni2+ complex by UV-vis spectrometry; format: physicochemical
[33] = Metal chelating activity of the compound assessed as formation of Ca2+ complex by UV-vis spectrometry; format: physicochemical
[34] = Metal chelating activity of the compound assessed as formation of Mg2+ complex by UV-vis spectrometry; format: physicochemical
[35] = Metal chelating activity of the compound assessed as formation of Fe2+ complex by UV-vis spectrometry; format: physicochemical
[36] = Metal chelating activity of the compound assessed as formation of Cr3+ complex by UV-vis spectrometry; format: physicochemical
Nucleic Acid [37] = assay: Binding affinity to DNA (unknown origin) assessed as DNA intercalation by UV-visible spectrophotometry; format: nucleic-acid assay
Nucleic Acid [38] = assay: Binding affinity to DNA (unknown origin) assessed as DNA intercalation by UV-visible spectrophotometry in presence of Cu2+; format: nucleic-acid assay

In the case of O=C(N/N=C/c1nccc2ccccc12)c1ccc2c3c(ccc2c1)N1Cc2c(ccc4cc(C(=O)N/N=C/c5nccc6ccccc56)ccc24)N(C3)C1, the Activity (Nucleic Acid [1]) was “Active”, the Activity (Nucleic Acid [2]) was “Active” and the Activity (Nucleic Acid [3]) was “Active”. The “Ratio IC50” value (BJ [4]) was 15.9, the “Ratio IC50” value (BJ [5]) was 121.9 and the “Ratio IC50” value (A549 [6]) was 5.4. The “Ratio IC50” value (A549 [7]) was 5.4, the “Ratio IC50” value (HCT-116) was 5.7 and the “Ratio IC50” value (BJ [8]) was 4. For the same compound, the pIC50 (CCRF-CEM [9]) was 6.24, the pIC50 [10] was 5.20 and the pIC50 [11] was 4.99. The pIC50 (A549 [12]) was 4.73, the pIC50 [13] was 4.75 and the pIC50 (BJ [14]) was < 4.00. It also gave an Activity (CCRF-CEM [15]) of 8.4%, an Activity (CCRF-CEM [16]) of 10.73% and an Activity (CCRF-CEM [17]) of 46.56%. The Activity (CCRF-CEM [18]) was 38.56%, the Activity (CCRF-CEM [19]) was 39.87% and the Activity (CCRF-CEM [20]) was 15.35%. For the same compound, the Activity (CCRF-CEM [21]) was 13.57%, the Activity (CCRF-CEM [22]) was 1.65% and the Activity (CCRF-CEM [23]) was 1.52%. For the same compound, the Activity (CCRF-CEM [24]) was 52.93%, the Activity (CCRF-CEM [25]) was 43.36% and the Activity (Enterococcus faecalis) was “inactive”. For the same compound, the Activity (Staphylococcus aureus) was “inactive”, the Activity (Pseudomonas aeruginosa [26]) was “inactive” and the Activity [27] was “inactive”. For the same compound, the Activity (Pseudomonas aeruginosa [28]) was “inactive”, the Activity (Pichia kudriavzevii) was “inactive” and the Activity (Candida tropicalis) was “inactive”. The Activity (Candida parapsilosis) was “inactive”, the Activity [29] was “Active” and the Activity [30] was “Active”. For the same compound, the Activity [31] was “Active”, the Activity [32] was “Active” and the Activity [33] was “Not Active”. The Activity [34] was “Not Active”, the Activity [35] was “Not Active” and the Activity [36] was “Not Active”. For the same compound, the Activity (Nucleic Acid [37]) was “inactive” and the Activity (Nucleic Acid [38]) was “Active”.

For O=C(N/N=C/c1cc(F)ccc1O)c1ccc2c3c(ccc2c1)N1Cc2c(ccc4cc(C(=O)N/N=C/c5cc(F)ccc5O)ccc24)N(C3)C1, the Activity (Nucleic Acid [1]) was “Active”, the Activity (Nucleic Acid [2]) was “Active” and the Activity (Nucleic Acid [3]) was “Active”. For the same compound, the “Ratio IC50” value (BJ [4]) was 9.8, the “Ratio IC50” value (BJ [5]) was 18.1 and the “Ratio IC50” value (A549 [6]) was 33.6. For the same compound, the “Ratio IC50” value (A549 [7]) was 33.6, the “Ratio IC50” value (HCT-116) was 64.9 and the “Ratio IC50” value (BJ [8]) was 51. It also gave a pIC50 (CCRF-CEM [9]) of 5.80, a pIC50 [10] of 5.37 and a pIC50 [11] of 5.63. It also gave a pIC50 (A549 [12]) of 5.91, a pIC50 [13] of 6.19 and a pIC50 (BJ [14]) of 4.27. The Activity (CCRF-CEM [15]) was 40.42%, the Activity (CCRF-CEM [16]) was 58.01% and the Activity (CCRF-CEM [17]) was 41.1%. It also gave an Activity (CCRF-CEM [18]) of 55.45%, an Activity (CCRF-CEM [19]) of 42.41% and an Activity (CCRF-CEM [20]) of 13.05%. It also gave an Activity (CCRF-CEM [21]) of 16.49%, an Activity (CCRF-CEM [22]) of 0.3% and an Activity (CCRF-CEM [23]) of 0.15%. The Activity (CCRF-CEM [24]) was 13.69%, the Activity (CCRF-CEM [25]) was 1.54% and the Activity (Enterococcus faecalis) was “inactive”. For the same compound, the Activity (Staphylococcus aureus) was “inactive”, the Activity (Pseudomonas aeruginosa [26]) was “inactive” and the Activity [27] was “inactive”. The Activity (Pseudomonas aeruginosa [28]) was “inactive”, the Activity (Pichia kudriavzevii) was “inactive” and the Activity (Candida tropicalis) was “inactive”. The Activity (Candida parapsilosis) was “inactive”, the Activity [29] was “Active” and the Activity [30] was “Active”. The Activity [31] was “Active”, the Activity [32] was “Active” and the Activity [33] was “Not Active”. The Activity [34] was “Not Active”, the Activity [35] was “Not Active” and the Activity [36] was “Not Active”. The Activity (Nucleic Acid [37]) was “inactive” and the Activity (Nucleic Acid [38]) was “Active”.
